Active and inactive are the calls of the source. No cut-off for these calls is given here.

In ChEMBL document CHEMBL4715843, “NO-releasing STAT3 inhibitors suppress BRAF-mutant melanoma growth” (Eur J Med Chem, 2020) one finds inhibition of growth, inhibition and Activity data, which are given here for two compounds.

For one assay, the system named is UO-31. The assay is described as follows: Anticancer activity against human UO-31 cells assessed as cell growth inhibition at 10 uM measured after 48 hrs by SRB assay relative to control. The format is functional. As to conditions: read-out: GI. In short, it runs like this:
(§1)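 NCI 60-cell-line screen. Cells in RPMI with 5% FBS were plated at 5,000–40,000 cells/well by doubling time and preincubated 24 h at 37 °C. Compound was added at a single 10 µM for 48 h, then cells were fixed with cold TCA (10% final) and stained with 0.4% SRB. Absorbance at 515 nm gave percent growth versus untreated control and time-zero cells.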

Assay [1] concerns the target Signal transducer and activator of transcription 3 (Mus musculus) (UniProt P42227). The assay is described as follows: Inhibition of EGF-induced STAT3 phosphorylation in MEF assessed as reduction in STAT3 nuclear translocation preincubated overnight followed by EGF stimulation and measured after 30 mins by DAPI staining based immunofluorescence assay. As to conditions: dose 5-50 µM. The method, boiled down: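 MEF cells (2000/well) were allowed to adhere for 24 h, then held overnight in serum-free medium with inhibitor doses. They were stimulated with full RPMI containing 100 nM EGF for 30 min, then fixed in 4% paraformaldehyde and permeabilized. Cells were immunostained for STAT3 (Alexa Fluor 488) with DAPI nuclear counterstain and nuclear STAT3 was quantified by imaging; three independent experiments.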

The test system of a further assay is U-87 MG. The assay is described as follows: Antiproliferative activity against human U-87 MG cells measured after 48 hrs by MTS assay. The format is functional, cell-based. The following applies: U-87MG ATCC. In short, it runs like this: (§2)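 Cells were exposed to a dose range of inhibitor for 48 h, and viability was read by MTS assay in triplicate. GI50 was taken as the concentration giving 50% growth inhibition, averaged from three independent experiments. A375 was cultured in RPMI-1640 with Glutamax. A549 and NCI-H157 were kept in RPMI-1640, and MIA PaCa-2 and U87-MG in DMEM.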
A general note: Formazan colour is commonly taken as a measure of viable cells.

Assay [2] deals with Proto-oncogene tyrosine-protein kinase Src (Homo sapiens) (UniProt P12931). The assay is described as follows: Inhibition of SRC phosphorylation in human MIA PaCa-2 cells at 25 uM after 12 hrs by Western blotting analysis. Type of assay: cell-based. In short, it runs like this: (§3)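 Cells lysed in M-PER after 12 h drug exposure (overnight per text); 60 µg total protein run on 10% SDS-PAGE, transferred to PVDF, probed overnight at 4 °C with phospho-specific antibodies. Panel lines (U87-MG, MDA-MB-468, MIA PaCa-2, NCI-H157, A549) given 25 µM; A375 given 0, 5, 10, 25 µM. Actin and/or vinculin loading controls.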
A general note: In western blotting, separated proteins are transferred to a membrane and probed.

The test system of a further assay is NCI-H157. The assay is described as follows: Antiproliferative activity against human NCI-H157 cells measured after 48 hrs by MTS assay. The format is functional, cell-based. The method, boiled down: as §2
Assay [3] concerns the target T1, Signal transducer and activator of transcription 3 (Homo sapiens, UniProt P40763). The assay is described as follows: Inhibition of STAT3 phosphorylation at Y705 residues in human U-87 MG cells at 25 uM after 12 hrs by Western blotting analysis. The format is cell-based. In short, it runs like this:
as §3

A further assay concerns MIA PaCa-2. The assay can be described thus: Antiproliferative activity against human MIA PaCa-2 cells measured after 48 hrs by MTS assay. The format is functional, cell-based. In short, it runs like this:
as §2

The target of assay [4] is Proto-oncogene tyrosine-protein kinase Src (Homo sapiens) (UniProt P12931). The assay can be described thus: Inhibition of SRC phosphorylation in human MDA-MB-468 cells at 25 uM after 12 hrs by Western blotting analysis. The format is cell-based. The method, boiled down:
as §3

A further assay has as its system A549. The assay is described as follows: Antiproliferative activity against human A549 cells measured after 48 hrs by MTS assay. The format is functional, cell-based. In short, it runs like this:
as §2

For assay [5], the target named is Tyrosine-protein kinase JAK2 (Homo sapiens) (UniProt O60674). The assay can be described thus: Inhibition of JAK2 phosphorylation in human NCI-H157 cells at 25 uM after 12 hrs by Western blotting analysis. The format is cell-based. In short, it runs like this: as §3
In assay [6] the target is Proto-oncogene tyrosine-protein kinase Src (Homo sapiens) (UniProt P12931). The assay is described as follows: Inhibition of SRC phosphorylation in human U-87 MG cells at 25 uM after 12 hrs by Western blotting analysis. The format is cell-based. The method, boiled down:
as §3

Assay [7] concerns 451Lu. The assay is described as follows: Induction of apoptosis in human SB-590885-sensitive 451Lu cells assessed as increase in cleaved PARP expression measured after 12 hrs by Western blot analysis. Type of assay: functional. In short, it runs like this:
(§4)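 Sensitive and resistant 451 Lu cells were exposed to a dose range for 12 h before lysis. PARP, cleaved PARP and caspase-7 were detected by western blot against a vinculin loading control; repeated twice.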

In assay [8] the test system is 451Lu. The assay is described as follows: Induction of apoptosis in human SB-590885-resistant 451Lu cells assessed as increase in cleaved caspase-7 expression measured after 12 hrs by Western blot analysis. Type of assay: functional. The method, boiled down:
as §4

Another assay concerns A-375. The assay can be described thus: Induction of ROS generation in human A-375 cells incubated for 18 hrs by DCFH-DA dye based flow cytometry. The following applies: dose 10-25 µM. Type of assay: functional, cell-based. In short, it runs like this: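 A375 cells (1×10^6) were treated with DMSO, 10 or 25 µM for 18 h in full RPMI, then trypsinized and washed. They were loaded with 10 µM DCFH-DA (final) for 30 min at 37 °C in the dark. DCF fluorescence was read by flow cytometry (488 nm excitation, 535 nm filter).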
For orientation: Flow cytometry measures light scatter and fluorescence of single cells or particles in a stream.

The next assay deals with CCRF-CEM. The assay can be described thus: Anticancer activity against human CCRF-CEM cells assessed as cell growth inhibition at 10 uM measured after 48 hrs by SRB assay relative to control. The following applies: read-out: GI. The format is functional. The method, boiled down:
as §1

The subject of the next assay is T47D. The assay can be described thus: Anticancer activity against human T47D cells assessed as cell growth inhibition at 10 uM measured after 48 hrs by SRB assay relative to control. The format is functional. The following applies: read-out: GI. In short, it runs like this: as §1
For assay [9], the target named is Proto-oncogene tyrosine-protein kinase Src (Homo sapiens) (UniProt P12931). The assay is described as follows: Inhibition of SRC phosphorylation in human NCI-H157 cells at 25 uM after 12 hrs by Western blotting analysis. Type of assay: cell-based. In short, it runs like this: as §3
The target in assay [10] is T1, Signal transducer and activator of transcription 3. The assay can be described thus: Inhibition of IL-6 induced STAT3 activation in human A-375 cells preincubated for overnight followed by IL-6 addition and measured after 30 mins by Western blot analysis. Type of assay: cell-based. In short, it runs like this: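 A375 cells were held overnight in serum-free medium with inhibitor doses, then stimulated in full medium with 25 ng/mL IL-6 for 30 min. Lysates were immunoblotted for STAT3 pY705/pS727 and Cyclin D1.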

The target is the same in assay [11]. The assay is described as follows: Inhibition of STAT3 phosphorylation at S727 residues in human MDA-MB-468 cells at 25 uM after 12 hrs by Western blotting analysis. Type of assay: cell-based. The method, boiled down: as §3
The target of assay [12] is Tyrosine-protein kinase JAK2 (Homo sapiens) (UniProt O60674). The assay is described as follows: Inhibition of JAK2 phosphorylation in human U-87 MG cells at 25 uM after 12 hrs by Western blotting analysis. Type of assay: cell-based. The method, boiled down: as §3
Assay [13] deals with T1, Signal transducer and activator of transcription 3. The assay can be described thus: Inhibition of STAT3 phosphorylation at Y705 residues in human NCI-H157 cells at 25 uM after 12 hrs by Western blotting analysis. Type of assay: cell-based. In short, it runs like this: as §3
The target is the same in assay [14]. The assay is described as follows: Inhibition of STAT3 phosphorylation at S727 residues in human MIA PaCa-2 cells at 25 uM after 12 hrs by Western blotting analysis. Type of assay: cell-based. In short, it runs like this: as §3
For assay [15], the system named is 451Lu. The assay is described as follows: Induction of apoptosis in human SB-590885-resistant 451Lu cells assessed as increase in cleaved PARP expression measured after 12 hrs by Western blot analysis. The format is functional. In short, it runs like this: as §4
A further assay has as its system MEL1617. The assay can be described thus: Antiproliferative activity against human MEL1617 cells measured after 48 hrs by MTS assay. The format is functional, cell-based. In short, it runs like this: as §2
The test system of the next assay is UACC-62. The assay is described as follows: Anticancer activity against human UACC-62 cells assessed as cell growth inhibition at 10 uM measured after 48 hrs by SRB assay relative to control. The format is functional. The following applies: read-out: GI. The method, boiled down:
as §1

T1 sequence (P40763 whole entry): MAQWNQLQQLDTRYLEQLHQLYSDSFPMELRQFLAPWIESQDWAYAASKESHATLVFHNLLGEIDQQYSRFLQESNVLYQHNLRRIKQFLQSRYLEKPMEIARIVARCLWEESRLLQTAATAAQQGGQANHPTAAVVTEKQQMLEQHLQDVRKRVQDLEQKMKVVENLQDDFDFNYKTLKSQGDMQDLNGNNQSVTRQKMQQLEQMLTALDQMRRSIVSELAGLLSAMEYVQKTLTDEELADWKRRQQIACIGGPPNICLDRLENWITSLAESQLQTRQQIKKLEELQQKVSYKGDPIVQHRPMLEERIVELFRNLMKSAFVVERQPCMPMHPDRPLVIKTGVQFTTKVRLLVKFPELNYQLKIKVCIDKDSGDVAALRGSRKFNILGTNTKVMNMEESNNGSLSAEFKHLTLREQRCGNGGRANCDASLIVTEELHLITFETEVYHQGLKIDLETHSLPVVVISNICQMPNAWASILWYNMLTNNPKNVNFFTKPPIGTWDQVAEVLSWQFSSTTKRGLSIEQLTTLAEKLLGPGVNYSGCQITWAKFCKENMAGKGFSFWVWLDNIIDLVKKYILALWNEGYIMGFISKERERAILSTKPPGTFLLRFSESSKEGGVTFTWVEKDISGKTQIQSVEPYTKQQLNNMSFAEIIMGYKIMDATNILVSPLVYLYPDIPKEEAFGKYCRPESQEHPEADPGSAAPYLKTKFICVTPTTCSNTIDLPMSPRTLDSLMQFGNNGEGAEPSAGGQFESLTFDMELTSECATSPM
Proto-oncogene tyrosine-protein kinase Src (Homo sapiens), sequence (P12931 2-536 limits assumed): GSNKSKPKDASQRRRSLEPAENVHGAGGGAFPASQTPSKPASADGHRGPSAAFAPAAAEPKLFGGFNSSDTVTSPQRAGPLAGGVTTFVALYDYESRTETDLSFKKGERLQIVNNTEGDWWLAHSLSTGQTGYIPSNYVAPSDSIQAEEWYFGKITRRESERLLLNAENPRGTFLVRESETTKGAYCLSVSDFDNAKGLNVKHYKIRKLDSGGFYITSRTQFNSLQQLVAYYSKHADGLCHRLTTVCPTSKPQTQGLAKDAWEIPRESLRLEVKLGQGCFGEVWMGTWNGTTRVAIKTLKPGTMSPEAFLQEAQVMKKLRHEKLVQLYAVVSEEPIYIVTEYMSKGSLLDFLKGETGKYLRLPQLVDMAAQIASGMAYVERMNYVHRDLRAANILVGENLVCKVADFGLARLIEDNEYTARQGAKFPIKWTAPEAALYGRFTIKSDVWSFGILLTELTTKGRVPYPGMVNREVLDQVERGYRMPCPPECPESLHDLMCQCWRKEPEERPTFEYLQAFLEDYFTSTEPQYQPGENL
Tyrosine-protein kinase JAK2 (Homo sapiens), sequence (O60674 whole entry): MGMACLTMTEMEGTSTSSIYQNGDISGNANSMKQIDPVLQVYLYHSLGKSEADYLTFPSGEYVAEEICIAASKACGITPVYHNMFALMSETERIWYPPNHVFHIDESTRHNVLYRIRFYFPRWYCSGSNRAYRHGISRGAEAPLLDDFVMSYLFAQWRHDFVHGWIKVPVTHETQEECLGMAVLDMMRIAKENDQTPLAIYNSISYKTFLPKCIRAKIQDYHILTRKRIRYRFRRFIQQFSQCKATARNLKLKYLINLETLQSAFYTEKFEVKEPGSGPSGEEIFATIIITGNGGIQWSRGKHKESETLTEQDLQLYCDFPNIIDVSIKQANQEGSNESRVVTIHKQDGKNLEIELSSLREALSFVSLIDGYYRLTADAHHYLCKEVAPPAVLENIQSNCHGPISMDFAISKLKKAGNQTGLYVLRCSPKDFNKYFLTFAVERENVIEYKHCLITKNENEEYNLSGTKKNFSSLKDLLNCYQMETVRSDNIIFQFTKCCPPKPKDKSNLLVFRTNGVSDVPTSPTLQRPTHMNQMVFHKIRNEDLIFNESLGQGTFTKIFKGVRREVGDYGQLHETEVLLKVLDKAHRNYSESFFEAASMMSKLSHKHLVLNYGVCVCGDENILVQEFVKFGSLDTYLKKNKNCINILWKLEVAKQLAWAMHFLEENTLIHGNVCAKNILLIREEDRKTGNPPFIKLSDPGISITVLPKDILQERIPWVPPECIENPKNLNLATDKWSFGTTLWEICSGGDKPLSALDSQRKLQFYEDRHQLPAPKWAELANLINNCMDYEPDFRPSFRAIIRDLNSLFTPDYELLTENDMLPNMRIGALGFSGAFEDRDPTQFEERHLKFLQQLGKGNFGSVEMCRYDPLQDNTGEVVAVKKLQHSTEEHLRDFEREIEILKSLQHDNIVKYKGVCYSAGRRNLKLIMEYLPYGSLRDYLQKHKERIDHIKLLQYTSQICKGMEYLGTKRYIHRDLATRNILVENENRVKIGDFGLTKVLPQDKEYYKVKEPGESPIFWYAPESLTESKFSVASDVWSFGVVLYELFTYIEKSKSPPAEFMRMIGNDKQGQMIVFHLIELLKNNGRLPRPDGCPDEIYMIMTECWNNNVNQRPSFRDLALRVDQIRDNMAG
Signal transducer and activator of transcription 3 (Mus musculus), sequence (P42227 whole entry): as the sequence (P40763 whole entry) above, with E760D counted along it

With `C=CCn1c(SCC(=O)Nc2ccc(/C(C)=N\O)cc2)nnc1-c1cc(-c2ccc(Cl)cc2)nc2ccccc12`, the inhibition of growth at 10 µM in the assay with UO-31 came to 100%. The inhibition entry in assay [1] was “Dose-dependent effect”.

Take `C=CCn1c(SCC(=O)Nc2ccc(/C(C)=N\O)cc2)nnc1-c1cc(-c2ccccc2)nc2ccccc12`: the outcome with U-87 MG, in the assay on NCI-H157, in the assay with MIA PaCa-2, in the assay on A549 and in the assay with MEL1617 was Active. The inhibition result in [2], in assay [4], in [5], in assay [6], in assay [9] and in [12] was “inactive” throughout. Also, the inhibition result in [3], in [11], in [13] and in assay [14] was “Active” in each case. The Activity entry with 451Lu [7], in the assay on 451Lu [8], in the assay with A-375 and with 451Lu [15] was “Dose-dependent effect” throughout. Moreover, the inhibition of growth at 10 µM in the assay with CCRF-CEM, in the assay with T47D and with UACC-62 was 76% each time. Further, the inhibition result in [10] is “Dose-dependent effect”.
